In ChEMBL document CHEMBL1140114, “Antitumor compounds based on a natural product consensus pharmacophore” (J Med Chem, 2008):
Active and inactive are the calls of the source. No cut-off for these calls is given here.

Experiments:
[1] = tested on: A549; experiment: Cytotoxicity against human A549 cells after 72 hrs by XTT colorimetric assay; format: functional, cell-based; details: A549, 72 h
In short: (§1)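 Seven-line tumour panel run with an XTT colorimetric cytotoxicity read-out; IC50 values estimated from the XTT data. Tissue origins: A549 lung carcinoma, MCF-7 breast cancer, OVCAR-3 ovarian cancer, PC-3 prostate cancer, WiDr colorectal cancer.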

[2] = tested on: WiDr; experiment: Cytotoxicity against human WiDr cells after 72 hrs by XTT colorimetric assay
[3] = tested on: PC-3; experiment: Cytotoxicity against human PC3 cells after 72 hrs by XTT colorimetric assay; format: functional, cell-based; details: PC-3, 72 h; in short: as §1
[4] = tested on: OVCAR-3; experiment: Cytotoxicity against human OVCAR-3 cells after 72 hrs by XTT colorimetric assay; format: functional, cell-based; details: OVCAR-3, 72 h; in short: as §1
[5] = tested on: MCF7; experiment: Cytotoxicity against human MCF7 cells after 72 hrs by XTT colorimetric assay; format: functional, cell-based; details: MCF7, 72 h; in short: as §1
[6] = tested on: A549; experiment: Cytotoxicity against human A549 cells at 5 uM after 72 hrs by XTT colorimetric assay; format: functional
In short: (§2)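 Initial screen on a five-line panel (A549, COS-7, MCF-7, WiDr, NIH3T3). Compounds were tested at concentrations up to 5 µM. Read-out was percent inhibition of cell growth at the highest concentration, 5 µM.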

[7] = tested on: MCF7; experiment: Cytotoxicity against human MCF7 cells at 5 uM after 72 hrs by XTT colorimetric assay; format: functional; in short: as §2
[8] = tested on: WiDr; experiment: Cytotoxicity against human WiDr cells upto 5 uM after 72 hrs by XTT colorimetric assay; format: functional, cell-based; in short: as §2
[9] = tested on: MCF7; experiment: Cytotoxicity against human MCF7 cells upto 5 uM after 72 hrs by XTT colorimetric assay; format: functional, cell-based; in short: as §2
[10] = tested on: NIH3T3; experiment: Cytotoxicity against mouse NIH3T3 cells upto 5 uM after 72 hrs by XTT colorimetric assay; format: cell-based; details: nih3t3, 72 h; in short: as §2
[11] = Cytotoxicity against african green monkey COS7 cells upto 5 uM after 72 hrs by XTT colorimetric assay; format: cell-based; details: chlorocebus aethiops, cos-7, 72 h; in short: as §2
[12] = tested on: A549; experiment: Cytotoxicity against human A549 cells upto 5 uM after 72 hrs by XTT colorimetric assay; format: functional, cell-based; in short: as §2
[13] = Cytotoxicity against human JeKo1 cells after 72 hrs by XTT colorimetric assay; format: functional, cell-based; details: JeKo-1, 72 h
In short: (§3)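 Mantle cell lymphoma lines (JeKo-1, JVM-2), screened within a seven-line human tumour panel. Viability read out by XTT colorimetric cytotoxicity assay, with IC50 estimated from the resulting growth inhibition data.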

[14] = tested on: JVM-2; experiment: Cytotoxicity against human JVM2 cells after 72 hrs by XTT colorimetric assay; format: functional, cell-based; details: JVM-2, 72 h; in short: as §3

SMILES	IC50 [1]	IC50 [2]	IC50 [3]	IC50 [4]	IC50 [5]	further results
CC[C@H](O)[C@@H](C)[C@H]1O[C@@H]1C[C@H](C)/C=C/C=C(\C)[C@H]1OC(=O)C[C@H](O)CC[C@@](C)(O)[C@@H](OC(C)=O)CC[C@@H]1C [PLADIENOLIDE B]	1.4 nM	0.86 nM	2.3 nM	0.4 nM	0.4 nM	
CC(=O)O[C@@H](C)/C=C\C(=O)N[C@@H]1C[C@H](C)[C@H](C/C=C(C)/C=C/[C@H]2O[C@](C)(O)C[C@@]3(CO3)[C@@H]2O)O[C@@H]1C	1.3 nM				1.8 nM	
CC(=O)O[C@@H](C)/C=C\C(=O)N[C@H]1CC[C@@H](COC(=O)OC[C@@H]2C[C@]3(CO3)CC(C)(C)O2)CC1						Activity [6]: 10%; Activity [7]: 10%
CC(=O)O[C@@H](C)/C=C\C(=O)N[C@H]1CC[C@@H](CNC(=O)OC[C@@H]2C[C@]3(CO3)CC(C)(C)O2)CC1						Activity [8]: inactive; Activity [9]: inactive; Activity [10]: Not Active; Activity [11]: Not Active; Activity [12]: inactive
CC(=O)O[C@@H](C)/C=C\C(=O)N[C@H]1CC[C@@H](C/C=C(C)/C=C/[C@@H]2C[C@]3(CO3)CC(C)(C)O2)CC1	4650 nM	2030 nM	2120 nM	1980 nM	2290 nM	IC50 [13]: 100 nM; IC50 [14]: 130 nM
